Bioassay records (PubChem)
Hits are enriched below; roughly 2.4% of the tested compounds scored in any of these assays.
miR122 inh = inhibitors of miR-122 in Huh7 cells; Huh7 miR-122 Renilla luciferase sensor, 48 h; neutral wells = 0, positive control = 100; hit rate 0.3% among 340,000; activation (reporter increase), % at 12.5 µM;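 active means mean replicate activation score at least 90 and every replicate individually at or above 90; inconclusive means only one of the two criteria met; inactive means neither criterion met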;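 further: higher luciferase means less miR-122 activity so hits act as miR-122 inhibitors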
dFosB act-1 = activators of mouse delta FosB homodimer. P13346. purified delta FosB, TAMRA-CDK5 oligo fluorescence polarization; percent of positive-control signal above neutral wells. activation, % at 25 µM. hit rate 0.99% among 340,000. AID 493131;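 active means mean activation above about 17%, with every replicate also reaching it, limit read from the data, passing the limit was not always enough; inconclusive means only one of the two conditions met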
Target sequence (P13346 whole entry, looked up): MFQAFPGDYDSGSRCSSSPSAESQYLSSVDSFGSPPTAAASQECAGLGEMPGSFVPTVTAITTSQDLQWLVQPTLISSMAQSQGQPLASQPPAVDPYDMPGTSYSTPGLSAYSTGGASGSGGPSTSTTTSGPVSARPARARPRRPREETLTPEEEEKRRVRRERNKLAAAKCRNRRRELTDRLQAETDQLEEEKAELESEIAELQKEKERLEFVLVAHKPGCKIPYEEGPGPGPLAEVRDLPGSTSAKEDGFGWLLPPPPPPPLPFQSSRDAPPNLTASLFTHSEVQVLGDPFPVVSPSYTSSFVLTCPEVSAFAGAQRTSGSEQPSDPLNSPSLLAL
INS-1E GSIS act = primary screen for activators of insulin secretion dependent on glucose, INS-1E cells, GLuc reporter luminescence. activation, % at 16.6 µM. INS-1E GLuc reporter insulin secretion, 2-3 h. hit rate 0.61% among 370,000;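 active means lowest replicate activation of at least 40%, so every replicate reaches that level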;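 further: 0% = median of neutral control wells and 100% = median of IBMX positive control wells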
Env fusion inh = inhibitors of HIV Env-mediated cell fusion; HeLa-JRFL Env/CEM21 cell fusion, luciferase; inhibition, % at 12.3 µM; hit rate 1.1% among 360,000; AID 651610;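 active means mean replicate inhibition score of at least 50 and every replicate individually at or above 50; inconclusive means only one of the two criteria met; inactive means mean below 50 and not all replicates reaching 50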;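 further: 0% = plate neutral controls and 100% = maraviroc near 300 nM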
Rtt109 HAT inh = inhibitors of Candida albicans Rtt109/Vps75 histone acetyltransferase | purified Rtt109/Vps75, ThioGlo CoA-SH fluorescence, 4 h | Q5AAJ8 | inhibition, % at 34.9 µM | hit rate 0.16% among 330,000;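 active means inhibition of at least 50% in every replicate; inconclusive means best replicate reaches 50% inhibition but some replicates fall short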
Cneo AK release = causes C. neoformans cell lysis; adenylate kinase release luminescence, 4 h; normalised: neutral wells 0, clomiphene wells 100; lysis activity, % at 15 µM; hit rate 0.2% among 360,000; AID 651654;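 active means mean lysis activity across replicates of at least 80%, whatever share of replicates individually reach that level; inactive means mean lysis activity below 80%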
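Test system: log-phase Cryptococcus neoformans yeast cells; Quantity: yeast cell density of 5 × 10^6 cells/mL; Buffer or medium: YPD; Doses: single compound concentration per well; Timing: 4 h at 37 °C static, read 1 h later; Measured by: AK luminescence; Read-out basis: lysis from increased AK signal; Control set: Clomiphene as positive control.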
dFosB act-2 = enhances mouse delta FosB homodimer binding to DNA. 2,400 tested, under 10 active. purified delta FosB, TAMRA-CDK5 oligo fluorescence polarization; normalised: neutral wells 0, positive control 100. shares compounds with dFosB act-1. activation, % at 24.9 µM;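 active means highest replicate activation at or above 34% and every replicate reaching that threshold; inconclusive means meets only one of the two criteria; inactive means meets neither criterion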;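 further: higher polarization means more probe DNA bound by delta FosB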
Numbers without * were called inactive; ? = inconclusive; nt = no result given; [ ] = remark or other dose.

SMILES	miR122 inh	dFosB act-1	INS-1E GSIS act	Env fusion inh	Rtt109 HAT inh	Cneo AK release	dFosB act-2
Cc1ccc(NC(=O)CC2=NC(=O)C(CC(=O)Nc3ccccc3F)S2)cc1 (configuration not stated)	10	46*	-7	-9	-2	1	4
O=C(C[C@@H]1C[C@@H]2c3cc(NC(=O)c4ccc5c(c4)OCO5)ccc3O[C@@H]2[C@@H](CO)O1)NCCc1ccccc1	-1[16.7 µM]	nt	-3	0[16.7 µM]	nt	-4	nt
C[C@H](NC(=O)C[C@H]1C=C[C@@H](NC(=O)Cc2ccccn2)[C@@H](CO)O1)c1ccccc1	nt	nt	18	nt	nt	0	nt
COc1cc(CCN2C(=O)c3cccc4cccc(c34)C2=O)c(S(=O)(=O)NCCCO)cc1OC	41	20*	nt	-30	-30	2	-1
CCOC(=O)C1=C(C)Nc2nc(C)nn2C1c1ccc(C)cc1 (configuration not stated)	4	0	13	-10	10	5	nt
O=C(C[C@@H]1CC[C@@H](NC(=O)Nc2ccc(F)cc2)[C@@H](CO)O1)NCc1ccccn1	nt	nt	-8	7[16.7 µM]	nt	-2	nt
O=C(C1CCCC1)N1CC(=O)N2[C@H](CO)[C@@H](c3ccc(Br)cc3)[C@@H]2C1	nt	nt	-21	nt	nt	nt	nt
COc1ccc(/C=C/C(=O)OCC(=O)NCCNC(=O)COC(=O)/C=C/c2ccc(OC)cc2)cc1	4	2	7	3	-4	2	nt
C[C@H]1CC=CC[C@H](c2ccccc2)NC(=O)[C@@H](Cc2ccccc2)N(C)C(=O)c2ccccc2O1 (mixture of isomers)	nt	nt	-29	nt	nt	nt	nt
C[C@@H]1CCCCO[C@H](CN(C)C(=O)Nc2ccccc2)[C@H](C)CN([C@H](C)CO)C(=O)c2cc(NS(=O)(=O)c3cccs3)ccc2O1	-5[16.7 µM]	nt	-8	-25[16.7 µM]	nt	-3	nt
O=C(C[C@H]1C[C@H]2c3cc(NC(=O)Nc4ccccc4F)ccc3O[C@H]2[C@H](CO)O1)NCC1CC1	-3[16.7 µM]	nt	8	8[16.7 µM]	nt	-2	nt
Cc1cccc(-c2ccc([C@H]3[C@H]4CN(C(=O)c5cnccn5)CC(=O)N4[C@H]3CO)cc2)c1	nt	nt	-9	nt	nt	nt	nt
CCOc1ccc(OCC)c(NC(=O)c2nnn(CC(=O)Nc3cc(C)cc(C)c3)c2N)c1	-8	61*	-4	-10	-12	-3	8
COc1cc(-c2cc(C(=O)Nc3cccc(C(C)=O)c3)c3ccccc3n2)cc(OC)c1OC	nt	28*	19	25	-1	0	2
O=C(CN1C(=O)COc2ccc(Cl)cc21)Nc1nccs1	nt	20*	-4	nt	-4	-1	3
CCCNC(=O)N(C)C[C@H]1Oc2ncc(-c3ccccc3)cc2C(=O)N([C@H](C)CO)C[C@@H]1C	5[16.7 µM]	nt	1	-13[16.7 µM]	nt	0	nt
Cc1ccc(CNC(=O)c2nnn(CC(=O)Nc3cccc(C)c3C)c2N)cc1	-3	66*	8	1	2	1	-1
COc1ccc(/C=N/NC(=O)C2c3ccccc3-c3ccccc32)cc1	nt	22*	4	-18	-6	nt	0
C=CCSc1nc(=O)n2ccccc2n1	-1	-2	17	13	-5	6	nt
C[C@@H]1CCCCO[C@@H](CN(C)S(=O)(=O)c2cn(C)cn2)[C@@H](C)CN([C@@H](C)CO)C(=O)c2cc(NS(=O)(=O)c3ccccc3)ccc2O1	-2[16.7 µM]	nt	21	-69[16.7 µM]	nt	-4	nt
O=C(N/N=C/c1cccnc1)c1cccc(NC(=O)c2ccc(Cl)cc2)c1	1	32*	nt	nt	8	1	2
CC(C)NC(=O)N(C)C[C@@H]1OCCCC[C@H](C)Oc2ccc(N(C)C)cc2C(=O)N([C@H](C)CO)C[C@@H]1C	0[16.7 µM]	nt	8	32[16.7 µM]	nt	0	nt
Cc1ccccc1NC(=O)C1CCN(c2cc(-c3ccccc3)nc3ncnn23)CC1	-15	24*	nt	nt	-9	-2	-5
NC(=O)c1nc(-c2cccs2)nc2c1[nH]c(=O)n2-c1ccc(F)cc1	7	123*	3	10	-3	-2	1
C[C@@H]1CCCCO[C@H](CN(C)S(=O)(=O)c2cccs2)[C@H](C)CN([C@@H](C)CO)C(=O)c2cc(NC(=O)C3CCCCC3)ccc2O1	3[16.7 µM]	nt	-16	-73[16.7 µM]	nt	1	nt
SMILES	miR122 inh	dFosB act-1	INS-1E GSIS act	Env fusion inh	Rtt109 HAT inh	Cneo AK release	dFosB act-2
CCCCc1ccc(NC(=O)N2CCN(c3cc(C)nc4ccccc34)CC2)c(C)c1	-3	37*	nt	nt	2	0	3
CSc1nsc(SC)c1NC(=O)Nc1ccccc1C	-7	33*	3	-7	?	nt	7
COc1ccccc1NC(=O)c1oc2ccccc2c1NC(=O)C1CC1	1	24*	-9	7	-14	-3	0
O=C(CC1Sc2ccccc2NC1=O)NNc1ccc(Cl)cc1Cl (configuration not stated)	0	?	nt	nt	11	3	nt
CC(C)NC(=O)Nc1ccc2c(c1)C(=O)N([C@@H](C)CO)C[C@H](C)[C@H](CN(C)C)O2	1[16.7 µM]	nt	7	-9[16.7 µM]	nt	3	nt
Cc1ccc(SCC(=O)OCC(=O)N(CC(C)C)c2c(N)n(Cc3ccccc3)c(=O)[nH]c2=O)cc1C	nt	33*	4	1	2	1	-4
Cc1sc2c(c1C)c(=O)n(-c1cccc(C(F)(F)F)c1)c(=O)n2CC(=O)NCc1ccco1	4	57*	nt	7	-13	1	1
COc1cc2c(cc1NC(=O)Nc1ccccc1)oc1ccccc12	22	19*	nt	nt	-7	-3	5
CC(=O)Oc1ccc(C(=O)Nc2cccc(C(=O)c3cccc(NC(=O)c4ccc(OC(C)=O)cc4)c3)c2)cc1	nt	57*	25	22	-1	nt	2
NS(=O)(=O)c1ccc(NC(=O)/C=C/c2cn(-c3ccccc3)nc2-c2cccc(Cl)c2)cc1	nt	142*	26	13	-2	nt	2
